The source of these data is ChEMBL document CHEMBL1128426, “Cyclic variations of 3-quinolinecarboxamides and effects on antiherpetic activity” (1995).

The test system of assay [1] is Mus musculus. As to the kind of experiment: The compound was tested in vivo for the lowest dose(minimum effective dose) at which anti-herpetic activity was observed in terms of survival times of mice after po administration. Type of assay: functional. To be noted: read-out: MED. The method, boiled down:
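HSV-2 infection model in mice, test agent given orally. MED is the lowest dose giving survival times statistically different from placebo, based on at least two experiments for active compounds.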

Assay [2] relates to Mus musculus. As to the kind of experiment: The maximum tolerated dose (MTD) was defined as the highest dose of compound that did not show any signs of toxicity in mice after po administration. The class given is functional. In short, it runs like this: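 Oral dosing in mice within the HSV-2 infection model. MTD is the highest dose showing no overt signs of toxicity.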
Assay [3] has as its system Vero. As to the kind of experiment: The compound was tested in vitro for the highest concentration (maximum tolerated level) that showed no cellular toxicity by visualization of stained cells. The class given is functional, Chlorocebus sabaeus. In short, it runs like this:
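Maximum tolerated level, run alongside the HSV-2 plaque assay in Vero cells: the highest concentration showing no cellular toxicity when the stained cells were inspected visually.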

The subject of assay [4] is Vero. As to the kind of experiment: In vitro anti-herpetic activity against HSV-2 plaque formation in vero cells. Type of assay: functional. To be noted: Chlorocebus sabaeus. In short, it runs like this:
(§1)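 HSV-2 plaque reduction in Vero cells. MIC is the lowest concentration that inhibited plaque formation by 50%. For active compounds, values are the mean of at least two experiments, SD under ±50%.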

Assay [5] deals with Vero. As to the kind of experiment: In vitro anti-herpetic activity against HSV-2 plaque formation in vero cells; no activity. Type of assay: functional, cell-based. As to conditions: Chlorocebus sabaeus. In short, it runs like this: as §1
Assay [6] concerns Mus musculus. As to the kind of experiment: The compound was tested in vivo for the lowest dose(minimum effective dose) at which anti-herpetic activity was observed in terms of survival times of mice after po administration; no activity. The class given is functional, organism-based.
For assay [7], the system named is Mus musculus. As to the kind of experiment: The compound was tested in vivo for the lowest dose(minimum effective dose) at which anti-herpetic activity (HSV-2) was observed in terms of survival times of mice after po administration; no activity. Type of assay: functional, organism-based.

Converted amounts (≈) assume the structure as drawn. The source made the active and inactive calls.

The MTD is the highest dose tested that stayed within the study's limit of toxicity. As for `CCn1cc(C(N)=O)c(=O)c2ccc(-c3ccncc3)cc21`, in the assay with Mus musculus [1], the minimal effective dose is 50 mg/kg. Also, in the assay on Mus musculus [2], the maximum tolerated dose (MTD) was 50 mg/kg. Besides, in the assay on Vero [3], the MTL was found to be 12.5 µg/mL. In the assay on Vero [4], this compound registered an MIC of 6.5 µg/mL (≈ 22.2 µM).
`CCn1cc2c(=O)ncnc-2c2ccc(-c3ccncc3)cc21`: the MIC result in the assay with Vero [5] was “inactive”. Also, in the assay with Vero [3], the MTL was greater than 100 µg/mL.
As to `CCn1c(C)c2c(=O)onc-2c2ccc(-c3ccncc3)cc21`, in the assay with Mus musculus [2], the MTD was greater than 50 mg/kg. For the same compound, the MTL in the assay with Vero [3] is greater than 100 µg/mL. Further, the MED entry in the assay with Mus musculus [6] is “inactive”. In the assay on Vero [4], this compound yielded an MIC of 2.9 µg/mL (≈ 9.5 µM).
In the case of `CCn1cc2c(=O)n(C)nc-2c2ccc(-c3ccncc3)cc21`, in the assay with Vero [5], the MIC result was “inactive”. Also, the MTL in the assay on Vero [3] was found to be 3.1 µg/mL.
As to `CCn1cc2c(=O)n(-c3ccccc3)nc-2c2ccc(-c3ccncc3)cc21`, in the assay with Vero [5], the MIC entry is “inactive”. For the same compound, the MTL in the assay on Vero [3] was greater than 100 µg/mL.
As to `CCn1cc2c(O)cnc-2c2ccc(-c3ccncc3)cc21`, in the assay on Vero [5], the MIC result is “inactive”. Besides, in the assay on Vero [3], the MTL was 100 µg/mL.
Regarding `CCn1c(C)c(C(N)=O)c(=O)c2ccc(-c3ccncc3)cc21`, the MIC entry in the assay with Vero [5] was “inactive”. In the assay on Vero [3], this compound gave an MTL of 50 µg/mL.
As for `CCn1cc2c(=O)[nH]nc-2c2ccc(-c3ccncc3)cc21`, the MTD in the assay with Mus musculus [2] was greater than 200 mg/kg. The same compound came in with an MTL in the assay with Vero [3] of 50 µg/mL. In addition, the MED result with Mus musculus [6] was “inactive”. In the assay with Vero [4], this compound yielded an MIC of 27 µg/mL (≈ 93 µM).
Consider `Nc1nc2c(ncn2COCCO)c(=O)[nH]1` [ACYCLOVIR], for which, in the assay with Mus musculus [1], the minimal effective dose amounted to 12 mg/kg. Moreover, in the assay on Mus musculus [2], the maximal tolerated dose (MTD) is greater than 200 mg/kg. In addition, the MTL in the assay with Vero [3] is greater than 200 µg/mL. Moreover, the MIC in the assay on Vero [4] came out at 1.3 µg/mL (≈ 5.77 µM).
On to `CCn1cc2c(=O)onc-2c2ccc(-c3ccncc3)cc21`, for which the maximal tolerated dose (MTD) in the assay with Mus musculus [2] is greater than 400 mg/kg. In addition, the MTL with Vero [3] was greater than 100 µg/mL. Further, the MED result in the assay with Mus musculus [7] was “inactive”. The MIC with Vero [4] was 6.3 µg/mL (≈ 21.6 µM).
On to `NC(=O)c1cn(-c2ccc(F)cc2)c2cc(-c3ccncc3)ccc2c1=O`, for which the minimal effective dose with Mus musculus [1] turned out to be 25 mg/kg. In the assay on Mus musculus [2], this compound displayed an MTD of 50 mg/kg. This compound also had an MTL in the assay with Vero [3] of 6.25 µg/mL. In the assay on Vero [4], this compound registered an MIC of 0.24 µg/mL (≈ 0.668 µM).
